36 molecules from ChEMBL document CHEMBL1125890, “Synthesis, calcium-channel-blocking activity, and antihypertensive activity of 4-(diarylmethyl)-1-[3-(aryloxy)propyl]piperidines and structurally related compounds” (J Med Chem, 1991) can be followed below.

Test [1] has as its system Rattus norvegicus. The experiment in a line: Antihypertensive activity expressed as change in mean arterial blood pressure (MABP) in spontaneously hypertensive rats (SHR), at 3-6h after 30 mg/kg oral administration. The test is classed as functional, Artery. The gist of the method:
(§1)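 Adult male SHR, catheter implanted in carotid artery or abdominal aorta under anesthesia at least 24 h before dosing. Baseline pressure recorded 1-1.5 h. Compound given orally at 30 mg/kg as solution or suspension in 0.5% Tween 80/distilled H2O (v/v) or other vehicle. MABP read at 0.5, 1, 1.5, 2, 3, 4, 5 and 6 h. Average percent change from predose calculated per period. Paired one-tailed t test, p < 0.05. n = 3-6 rats unless noted.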

The test system of test [2] is Rattus norvegicus. The experiment in a line: Antihypertensive activity expressed as change in mean arterial blood pressure (MABP) in spontaneously hypertensive rats (SHR),at 0.5-2h after 30 mg/kg oral administration. The test is classed as functional, Artery. The essentials: as §1
Another test is filed under the species Oryctolagus cuniculus. The experiment in a line: Calcium channel-blocking activity by determined by ability to antagonize calcium-induced contractions of isolated rabbit aortic strips. The class given is functional. Conditions: Aorta, read-out: pA2 (converted). The gist of the method: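 Rabbit aortic strips were bathed in turn in CaCl2-containing buffer, CaCl2-free buffer, then depolarizing (KCl) CaCl2-free buffer. Cumulative CaCl2 addition induced contractions, recorded with force-displacement transducers. Responses were compared without and with 1–100 nM test compound. pA2 was calculated by the Van Rossum method from at least three tissues.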

Each structure is given as a SMILES string.

For `Fc1ccc(C(c2ccc(F)cc2)C2CCN(CCCOc3ccccc3)CC2)cc1`, the Change in the test with Rattus norvegicus [1] is -2%; in the test with Rattus norvegicus [2], -1%. In addition, in the test filed under Oryctolagus cuniculus, the Kb is 1.58 nM.

On to `Fc1ccc(C(c2ccc(F)cc2)C2CCN(CCCOc3ccc4ccccc4c3)CC2)cc1`, for which the results for the Change with Rattus norvegicus [1] and in the test on Rattus norvegicus [2] were -4% and -7%, respectively. The Kb in the test listed under Oryctolagus cuniculus was 7.94 nM.

Take `COc1cc(C(C)=O)ccc1OCCCN1CCC(C(C#N)(c2ccc(F)cc2)c2ccc(F)cc2)CC1`: the Change with Rattus norvegicus [1] is on record as -26%; with Rattus norvegicus [2], -17%. In addition, the Kb in the test filed under Oryctolagus cuniculus was 2 nM.

Consider `O=S(=O)(CCCN1CCC(C(c2ccc(F)cc2)c2ccc(F)cc2)CC1)c1ccccc1`, for which the Change is 3% with Rattus norvegicus [1] and 2% in the test with Rattus norvegicus [2]. The Kb in the test listed under Oryctolagus cuniculus is 20 nM.

As to `COc1cc(C(C)=O)ccc1OCCCN1CCC(C(c2ccc(C)cc2)c2ccc(C)cc2)CC1`, the Change is on record as -2% in the test with Rattus norvegicus [1] and 3% in the test on Rattus norvegicus [2]. Further, the Kb in the test listed under Oryctolagus cuniculus is 15.8 nM.

`Fc1ccc(C(c2ccc(F)cc2)C2CCN(CCCOc3cccc4ccccc34)CC2)cc1`: the Change is -7% in the test with Rattus norvegicus [1] and -6% in the test with Rattus norvegicus [2]. The Kb in the test filed under Oryctolagus cuniculus was 5.01 nM.

Take `Fc1ccc(C(c2ccc(F)cc2)C2CCN(CCCOc3ccc(Cl)cc3)CC2)cc1`: the results for the Change in the test with Rattus norvegicus [1] and in the test on Rattus norvegicus [2] were -25% and -15%, respectively. In the test filed under Oryctolagus cuniculus, the Kb was 2 nM.

For `COc1cc(C(C)=O)ccc1OCCCN1CCC(C(c2ccccc2)c2ccc(F)cc2)CC1` (stereo not drawn), the results for the Change in the test on Rattus norvegicus [1] and in the test with Rattus norvegicus [2] were -12% and -8%, respectively. Further, the Kb in the test filed under Oryctolagus cuniculus is 6.31 nM.

Take `COC(=O)c1ccc(OCCCN2CCC(C(c3ccc(F)cc3)c3ccc(F)cc3)CC2)c(OC)c1`: the Change is -2% in the test on Rattus norvegicus [1] and -4% in the test with Rattus norvegicus [2]. Also, the Kb in the test filed under Oryctolagus cuniculus was 1.26 nM.

On to `COc1cc(C(C)=O)ccc1OCCCN1CCC(C(c2ccc(F)c(F)c2)c2ccc(F)c(F)c2)CC1`, for which the Change in the test with Rattus norvegicus [1] was -35%; in the test with Rattus norvegicus [2], -28%. Besides, in the test filed under Oryctolagus cuniculus, the Kb is 2.51 nM.

Turning to `Fc1ccc(C(c2ccc(F)cc2)C2CCN(CCOc3cccc4ccccc34)CC2)cc1`, the Change in the test on Rattus norvegicus [1] is -27%; in the test with Rattus norvegicus [2] it was -19%. Besides, in the test filed under Oryctolagus cuniculus, the Kb is 12.6 nM.

`CC(=O)c1ccc(OCCCN2CCC(C(c3ccc(F)cc3)c3ccc(F)cc3)CC2)cc1`: the figures for the Change in the test with Rattus norvegicus [1] and with Rattus norvegicus [2] were 0% and -1%, respectively. The Kb in the test listed under Oryctolagus cuniculus is 2.51 nM.

Consider `COc1cc(C#N)ccc1OCCCN1CCC(C(c2ccc(F)cc2)c2ccc(F)cc2)CC1`, for which the Change in the test with Rattus norvegicus [1] is -9%; with Rattus norvegicus [2], -3%. In the test filed under Oryctolagus cuniculus, the Kb was 2 nM.

`COc1cc(C(C)=O)ccc1OCCCN1CCC(CC(C#N)(c2ccc(F)cc2)c2ccc(F)cc2)C1` (stereo not drawn): the Change with Rattus norvegicus [1] is reported as -7%; in the test on Rattus norvegicus [2], 3%. The Kb in the test filed under Oryctolagus cuniculus was 10 nM.

`COc1cc(C(C)=O)ccc1OCCCN1CCC(C(c2ccc(F)cc2)c2ccccn2)CC1` (stereo not drawn): the Change with Rattus norvegicus [1] was 3%; in the test with Rattus norvegicus [2] it was -3%. Besides, the Kb in the test listed under Oryctolagus cuniculus was 158 nM.

In the case of `COc1cc(C(C)=O)ccc1OCCCN1CCC(C(C(N)=O)(c2ccc(F)cc2)c2ccc(F)cc2)CC1`, the figures for the Change in the test with Rattus norvegicus [1] and with Rattus norvegicus [2] were 5% and 3%, respectively. In addition, in the test listed under Oryctolagus cuniculus, the Kb is 25.1 nM.

For `COc1cc(C(C)=O)ccc1OCCCN1CCC(C(c2ccc(Cl)cc2)c2ccc(Cl)cc2)CC1`, the Change was -9% in the test on Rattus norvegicus [1] and -3% with Rattus norvegicus [2]. In the test listed under Oryctolagus cuniculus, the Kb is 2.51 nM.

Turning to `COc1cc(C(C)=O)ccc1OCCN1CCC(C(c2ccc(F)cc2)c2ccc(F)cc2)CC1`, the figures for the Change with Rattus norvegicus [1] and in the test with Rattus norvegicus [2] were 0% and -4%, respectively. For the same molecule, in the test filed under Oryctolagus cuniculus, the Kb was 6.31 nM.

Take `COc1cc(C(C)=O)ccc1OCCCN1CCC(C(N)(c2ccc(F)cc2)c2ccc(F)cc2)CC1`: the Change in the test on Rattus norvegicus [1] is -10%; with Rattus norvegicus [2], 1%. In addition, the Kb in the test listed under Oryctolagus cuniculus is 31.6 nM.

Turning to `COc1cc(C(C)=O)ccc1OCCCN1CCC(Cc2ccc(F)cc2)CC1`, the Change in the test with Rattus norvegicus [1] is recorded as -4%; with Rattus norvegicus [2], -7%. Also, in the test listed under Oryctolagus cuniculus, the Kb is 20 nM.

For `COc1ccc(OCCCN2CCC(C(c3ccc(F)cc3)c3ccc(F)cc3)CC2)cc1`, the figures for the Change with Rattus norvegicus [1] and in the test on Rattus norvegicus [2] were -3% and -2%, respectively. In addition, in the test listed under Oryctolagus cuniculus, the Kb is 2.51 nM.

For `COc1cc(C(C)=O)ccc1OCCCN1CCC(C(O)(c2ccc(F)c(F)c2)c2ccc(F)c(F)c2)CC1`, the Change is recorded as -24% in the test with Rattus norvegicus [1] and -5% in the test with Rattus norvegicus [2]. In addition, in the test filed under Oryctolagus cuniculus, the Kb was 2.51 nM.

On to `COc1cc(C(C)=O)ccc1OCCCN1CCC(C(O)(c2ccc(F)cc2)c2ccc(F)cc2)CC1`, for which the values for the Change with Rattus norvegicus [1] and with Rattus norvegicus [2] were -9% and -5%, respectively. Besides, the Kb in the test listed under Oryctolagus cuniculus is 10 nM.

Regarding `COc1cc(C(C)=O)ccc1OCCCN1CCC(C(c2ccccc2)c2ccccc2)CC1`, the Change with Rattus norvegicus [1] was -12%; with Rattus norvegicus [2], -20%. For the same molecule, the Kb in the test filed under Oryctolagus cuniculus is 6.31 nM.

On to `Fc1ccc(C(c2ccc(F)cc2)C2CCN(CCOc3ccc4ccccc4c3)CC2)cc1`, for which the Change in the test with Rattus norvegicus [1] is on record as -30%; with Rattus norvegicus [2], -16%. Moreover, in the test listed under Oryctolagus cuniculus, the Kb was 3.98 nM.

Regarding `COc1cc(C(C)=O)ccc1OCCCN1CCC(C(c2ccc(F)cc2)c2ccc(F)cc2)CC1`, the Change with Rattus norvegicus [1] is recorded as -22%; with Rattus norvegicus [2], -15%. Also, the Kb in the test filed under Oryctolagus cuniculus is 1.58 nM.

For the molecule `N#Cc1ccc(OCCCN2CCC(C(c3ccc(F)cc3)c3ccc(F)cc3)CC2)cc1`, the figures for the Change in the test with Rattus norvegicus [1] and with Rattus norvegicus [2] were -11% and 8%, respectively. Moreover, in the test listed under Oryctolagus cuniculus, the Kb is 5.01 nM.

`COc1cc(C(C)=O)ccc1OCCCCCCN1CCC(C(c2ccc(F)cc2)c2ccc(F)cc2)CC1`: the Change with Rattus norvegicus [1] was -22%; in the test on Rattus norvegicus [2], -10%. The Kb in the test listed under Oryctolagus cuniculus was 6.31 nM.

In the case of `Fc1ccc(C(c2ccc(F)cc2)C2CCN(CCCCc3ccccc3)CC2)cc1`, the Change with Rattus norvegicus [1] is on record as -9%; in the test with Rattus norvegicus [2] it was -5%. Also, the Kb in the test listed under Oryctolagus cuniculus is 2.51 nM.

As to `Nc1ccc(OCCCN2CCC(C(c3ccc(F)cc3)c3ccc(F)cc3)CC2)cc1`, the Change in the test on Rattus norvegicus [1] is -8%; in the test on Rattus norvegicus [2], -5%. Moreover, in the test listed under Oryctolagus cuniculus, the Kb was 31.6 nM.

With `COc1cc(C(C)=O)ccc1OCCCN1CCC(C(c2cccc(F)c2)c2cccc(F)c2)CC1`, the results for the Change in the test on Rattus norvegicus [1] and with Rattus norvegicus [2] were -9% and -11%, respectively. The Kb in the test listed under Oryctolagus cuniculus is 3.16 nM.

For `COc1cc(C(C)O)ccc1OCCCN1CCC(C(c2ccc(F)cc2)c2ccc(F)cc2)CC1` (stereo not drawn), the Change with Rattus norvegicus [1] is -9%; in the test with Rattus norvegicus [2], -14%. Besides, the Kb in the test filed under Oryctolagus cuniculus is 10 nM.

In the case of `COc1ccc(C(c2ccc(OC)cc2)C2CCN(CCCOc3ccc(C(C)=O)cc3OC)CC2)cc1`, the Change with Rattus norvegicus [1] was determined as 1%; with Rattus norvegicus [2], 2%. For the same molecule, the Kb in the test filed under Oryctolagus cuniculus was 10 nM.

Take `CCc1ccc(OCCCN2CCC(C(c3ccc(F)cc3)c3ccc(F)cc3)CC2)c(OC)c1`: the Change is listed as -7% in the test on Rattus norvegicus [1] and -9% in the test with Rattus norvegicus [2]. In addition, the Kb in the test filed under Oryctolagus cuniculus is 2.51 nM.

On to `CC(C)(C)c1ccc(OCCCN2CCC(C(c3ccc(F)cc3)c3ccc(F)cc3)CC2)cc1`, for which the Change was -10% with Rattus norvegicus [1] and -15% in the test on Rattus norvegicus [2]. Besides, the Kb in the test listed under Oryctolagus cuniculus was 1 nM.

On to `CN(CCCN1CCC(C(c2ccc(F)cc2)c2ccc(F)cc2)CC1)c1ccccc1`, for which the Change in the test with Rattus norvegicus [1] was -6%; in the test on Rattus norvegicus [2], -3%. Also, the Kb in the test listed under Oryctolagus cuniculus is 2 nM.
